According to ChEMBL document CHEMBL3745705, “Discovery of Oral VEGFR-2 Inhibitors with Prolonged Ocular Retention That Are Efficacious in Models of Wet Age-Related Macular Degeneration” (J Med Chem, 2015):
Values after ≈ are worked out from the molar mass of the structure shown. Values belong to the compound of their own block, whether it stands above or below them.

Columns and labels:
Mus musculus [1] = species on record: Mus musculus; assay: animal or person; conditions: C57BL/6, po, read-out: INH
[2] = Dose normalized Cmax in Brown Norway rat retina at 6 mg/kg, po; type: ADME, organism-based; conditions: in vivo
[3] = target: Mast/stem cell growth factor receptor Kit (Homo sapiens, UniProt P10721); assay: Inhibition of c-Kit (unknown origin)
Chain of Mast/stem cell growth factor receptor Kit (P10721 whole entry): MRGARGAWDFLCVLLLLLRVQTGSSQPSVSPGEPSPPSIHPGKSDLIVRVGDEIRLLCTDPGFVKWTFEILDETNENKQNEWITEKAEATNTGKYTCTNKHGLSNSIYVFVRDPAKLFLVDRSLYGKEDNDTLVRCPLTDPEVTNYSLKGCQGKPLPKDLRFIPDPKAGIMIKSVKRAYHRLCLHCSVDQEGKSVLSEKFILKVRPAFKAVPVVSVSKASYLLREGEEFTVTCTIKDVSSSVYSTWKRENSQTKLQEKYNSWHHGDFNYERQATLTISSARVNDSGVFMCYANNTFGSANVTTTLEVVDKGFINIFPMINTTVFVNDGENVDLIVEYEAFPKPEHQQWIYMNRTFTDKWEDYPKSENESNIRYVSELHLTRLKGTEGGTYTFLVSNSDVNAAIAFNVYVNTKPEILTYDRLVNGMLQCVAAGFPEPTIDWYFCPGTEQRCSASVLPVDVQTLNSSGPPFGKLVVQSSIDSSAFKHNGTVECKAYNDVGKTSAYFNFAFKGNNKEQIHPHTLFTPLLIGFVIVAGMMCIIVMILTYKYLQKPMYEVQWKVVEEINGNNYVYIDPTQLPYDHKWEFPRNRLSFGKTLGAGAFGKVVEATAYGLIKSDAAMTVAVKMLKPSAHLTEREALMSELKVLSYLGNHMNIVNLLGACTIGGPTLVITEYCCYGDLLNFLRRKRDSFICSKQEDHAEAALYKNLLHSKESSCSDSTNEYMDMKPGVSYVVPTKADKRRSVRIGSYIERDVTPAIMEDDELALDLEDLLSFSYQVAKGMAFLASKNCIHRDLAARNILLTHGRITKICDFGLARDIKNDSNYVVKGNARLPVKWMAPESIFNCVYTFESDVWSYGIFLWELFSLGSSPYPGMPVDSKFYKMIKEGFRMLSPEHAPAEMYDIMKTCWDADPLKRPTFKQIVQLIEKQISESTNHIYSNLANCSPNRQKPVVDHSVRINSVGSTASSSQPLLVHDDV
In short: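 Selectivity measured in a 62-kinase panel, with results reported as IC50 (µM).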

Plasma [4] = assay: Dose normalized AUC (0 to 24 hrs) in Brown Norway rat plasma at 6 mg/kg, po; type: ADME, organism-based; conditions: in vivo
[5] = Half life in Brown Norway rat at 3 mg/kg, po or 1 mg/kg, iv by LC-MS/MS analysis; type: ADME, organism-based; conditions: in vivo
[6] = Dose normalized drug uptake in Brown Norway rat posteior eye cup at 6 mg/kg, po; type: ADME, organism-based; conditions: in vivo
[7] = Dose normalized drug uptake in Brown Norway rat retina at 6 mg/kg, po by LC-MS/MS analysis; type: ADME, organism-based; conditions: in vivo
Rattus norvegicus [8] = assay: AUC (0 to 8 hrs) in Brown Norway rat at 3 mg/kg, po by LC-MS/MS analysis; type: ADME, organism-based; set-up: dose 3 mg/kg, time < 8 hr, route oral; conditions: in vivo
[9] = Dose normalized AUC (0 to 24 hrs) in Brown Norway rat posteior eye cup at 6 mg/kg, po; type: ADME, organism-based; conditions: in vivo
Plasma [10] = assay: Dose normalized plasma concentration in Brown Norway rat plasma at 6 mg/kg, po measured at 24 hrs by LC-MS/MS analysis; type: ADME, organism-based; conditions: in vivo
[11] = Cmax in Brown Norway rat at 3 mg/kg, po or 1 mg/kg, iv by LC-MS/MS analysis; type: ADME, organism-based; conditions: in vivo
Plasma [12] = assay: Dose normalized Cmax in Brown Norway rat plasma at 6 mg/kg, po; type: ADME, organism-based; conditions: in vivo
[13] = Volume of distribution at steady state in Brown Norway rat at 3 mg/kg, po or 1 mg/kg, iv by LC-MS/MS analysis; type: ADME, organism-based; conditions: in vivo, read-out: Vdss
Rattus norvegicus [14] = assay: Oral bioavailability in Brown Norway rat at 3 mg/kg by LC-MS/MS analysis; type: ADME, organism-based; conditions: in vivo
Rattus norvegicus [15] = assay: Antiangiogenic activity in po dosed Brown Norway rat laser-induced choroidal neovascularization model assessed as inhibition of neovascular lesion formation administered qd for 14 days by microscopic analysis; type: functional; conditions: 336 h
In short: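 Male Brown Norway rats, about 12 weeks old, dosed by oral gavage starting about 1 h before laser. Lesions were made under ketamine/xylazine i.p. (40–80 / 5–10 mg/kg) with 532 nm laser pulses (30 ms, 190 mW, 200 µm spot), about 4 lesions per eye and 10 rats per group. Vessels were labelled with i.v. 2,000 kD FITC dextran, eyes fixed in 4% paraformaldehyde, and CNV area measured blinded.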

[16] = Dose normalized AUC (0 to 24 hrs) in Brown Norway rat retina at 6 mg/kg, po; type: ADME, organism-based; conditions: in vivo
Mus musculus [17] = assay: Antiangiogenic activity in po dosed C57BL/6 mouse laser-induced choroidal neovascularization assessed as inhibition of neovascular lesion formation administered qd for 6 days measured on day 7 by microscopic analysis; type: functional; conditions: C57BL/6, po
[18] = Dose normalized Cmax in Brown Norway rat posteior eye cup at 6 mg/kg, po; type: ADME, organism-based; conditions: in vivo
[19] = Aqueous solubility of the compound at pH 6.8; conditions: aqueous medium
[20] = Plasma concentration in mouse model of laser-induced choroidal neovascularization at 100 mg/kg, po bid for 7 days measured 16 hrs post last dose; type: ADME, organism-based
Mus musculus [21] = assay: Antiangiogenic activity in mouse model of laser-induced choroidal neovascularization assessed as inhibition of neovascular lesion formation at 100 mg/kg, po bid for 7 days; type: functional; conditions: 168 h

Cmax/dose [2]: 170 nM/mg/kg
IC50 [3]: 600 nM
AUC/dose (Plasma [4]): 598 nM·h/mg/kg
half-life [5]: 2.3 h
Druguptake/dose [6]: 1067 nM/mg/kg
Druguptake/dose [7]: 122 nM/mg/kg
AUC (Rattus norvegicus [8]): 2.49 µM·h
AUC/dose [9]: 22266 nM·h/mg/kg
Cp/dose (Plasma [10]): 1.6 nM/mg/kg
Cmax [11]: 0.514 µM
Cmax/dose (Plasma [12]): 68 nM/mg/kg
Vd [13]: 5.6 L/kg
F (Rattus norvegicus [14]): 81%
AUC/dose [16]: 3215 nM·h/mg/kg
Cmax/dose [18]: 1067 nM/mg/kg
SMILES: C[C@H]1Cc2c(ncnc2Oc2ccc3c(ccn3C(=O)Nc3cc(C4(C)CC4)n[nH]3)c2)CN1
inhibition in vivo at 10 mg/kg (Mus musculus [1]): 67%
ED50 (Rattus norvegicus [15]): 2.9 mg/kg
ED90 (Rattus norvegicus [15]): 14.6 mg/kg
ED50 (Mus musculus [17]): 3.4 mg/kg
ED90 (Mus musculus [17]): 19.6 mg/kg

solubility [19]: 489 µM (≈ 203 µg/mL)
SMILES: CC1(c2cc(NC(=O)n3ccc4cc(Oc5ncnc6c5CNC6)ccc43)n[nH]2)CC1
inhibition in vivo at 10 mg/kg (Mus musculus [1]): 43%

solubility [19]: 190 µM (≈ 76.1 µg/mL)
SMILES: Cc1cncc(NC(=O)n2ccc3cc(Oc4ncnc5c4CCNC5)ccc32)c1

solubility [19]: 64 µM (≈ 28.3 µg/mL)
SMILES: CNCc1cc(Oc2ccc3c(ccn3C(=O)Nc3cccc(C(F)(F)F)c3)c2)ncn1
inhibition in vivo at 10 mg/kg (Mus musculus [1]): 67%

solubility [19]: 682 µM (≈ 294 µg/mL)
SMILES: CC(C)(C)c1cc(NC(=O)n2ccc3cc(Oc4ncnc5c4CCNC5)ccc32)n[nH]1
inhibition in vivo at 10 mg/kg (Mus musculus [1]): 0%

solubility [19]: 84 µM (≈ 38.1 µg/mL)
SMILES: O=C(Nc1cccc(C(F)(F)F)c1)n1ccc2cc(Oc3ncnc4c3CCNC4)ccc21
inhibition in vivo at 10 mg/kg (Mus musculus [1]): 87%

solubility [19]: 37 µM (≈ 15 µg/mL)
SMILES: CC(C)c1cc(NC(=O)n2ccc3cc(Oc4ncnc5c4CNC5)ccc32)no1
inhibition in vivo at 10 mg/kg (Mus musculus [1]): 96%

solubility [19]: 232 µM (≈ 97.1 µg/mL)
SMILES: CC(C)(C)c1cc(NC(=O)n2ccc3cc(Oc4ncnc5c4CNC5)ccc32)on1
inhibition in vivo at 10 mg/kg (Mus musculus [1]): 58%

The next lines start with the compound.

SMILES: C[C@H]1NCc2ncnc(Oc3ccc4c(ccn4C(=O)Nc4cccc(C(F)(F)F)c4)c3)c21
inhibition in vivo at 10 mg/kg (Mus musculus [1]): 0%

SMILES: C[C@@H]1Cc2c(ncnc2Oc2ccc3c(ccn3C(=O)Nc3cccc(C(F)(F)F)c3)c2)CN1
inhibition in vivo at 10 mg/kg (Mus musculus [1]): 58%

SMILES: C[C@@H]1NCc2ncnc(Oc3ccc4c(ccn4C(=O)Nc4cccc(C(F)(F)F)c4)c3)c21
inhibition in vivo at 10 mg/kg (Mus musculus [1]): 41%

SMILES: C[C@H]1Cc2c(ncnc2Oc2ccc3c(ccn3C(=O)Nc3cccc(C(F)(F)F)c3)c2)CN1
inhibition in vivo at 10 mg/kg (Mus musculus [1]): 96%
ED50 (Mus musculus [17]): 3.6 mg/kg
ED90 (Mus musculus [17]): 8.5 mg/kg

SMILES: O=C(Nc1cccc(C(F)(F)F)c1)n1ccc2cc(Oc3ncnc4c3CNC4)ccc21
inhibition in vivo at 10 mg/kg (Mus musculus [1]): 68%
ED50 (Mus musculus [17]): 6.9 mg/kg
ED90 (Mus musculus [17]): 31 mg/kg

SMILES: C[C@H]1Cc2c(ncnc2Oc2ccc3c(ccn3C(=O)Nc3cc(C(C)(C)C)on3)c2)CN1
inhibition in vivo at 10 mg/kg (Mus musculus [1]): 96%

SMILES: Cc1ccc(Nc2nccc(N(C)c3ccc4c(C)n(C)nc4c3)n2)cc1S(N)(=O)=O [PAZOPANIB]
concentration at 16 h [20]: 13 µM
inhibition in vivo at 100 mg/kg (Mus musculus [21]): 93%
